Data as given in ChEMBL document CHEMBL1154089, “Novel N-(3-carboxyl-9-benzyl-beta-carboline-1-yl)ethylamino acids: synthesis, anti-tumor evaluation, intercalating determination, 3D QSAR analysis and docking investigation” (Eur J Med Chem, 2009).

Columns and labels:
[1] = test system: HepG2; test: Cytotoxicity against human HepG2 cells after 48 hrs by MTT assay; type: functional, cell-based; details: HepG2, 48 h
Summary of the method: (§1)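 Cells grown in DMEM or RPMI-1640 with 10% FBS plus penicillin/streptomycin. Seeded at 5 × 10^4 cells/ml and given 4 h at 37 °C in 5% CO2 before the medium was replaced with compound (0.1–400 µM, DMSO vehicle; vehicle control 1% DMSO). After 48 h, MTT added (final 0.5 mg/ml) for 4 h. Formazan dissolved in DMSO and read at 570 nm. IC50 is the concentration giving 50% growth inhibition.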

[2] = test system: HL-60; test: Cytotoxicity against human HL60 cells after 48 hrs by MTT assay; type: functional, cell-based; details: HL-60, 48 h; summary of the method: as §1
[3] = Cytotoxicity against human H1299 cells after 48 hrs by MTT assay; type: functional, cell-based; details: NCI-H1299, 48 h; summary of the method: as §1
[4] = test system: Mus musculus; test: Toxicity in ICR mouse assessed as tremor at > 500 mg/kg, ip after 7 days; type: organism-based; set-up: dose 500 mg/kg, route intraperitoneal; details: in vivo, 168 h
Summary of the method: (§2)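 Mice fasted overnight with free access to water, then given a single i.p. injection of 150, 300 or 500 mg/kg in 0.2 ml of 0.9% saline. Groups of 12 (six male, six female). Animals were watched continuously for up to 7 days for abnormal behaviour (tremor, twitch, jumping, tetanus, supination) or death. They were sacrificed on day 7, and heart, liver and kidneys were checked macroscopically. LD50 was estimated graphically.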

[5] = test system: Mus musculus; test: Toxicity in ICR mouse assessed as jumping at > 500 mg/kg, ip after 7 days; type: organism-based; set-up: dose 500 mg/kg, route intraperitoneal; details: in vivo, 168 h; summary of the method: as §2
[6] = test system: Mus musculus; test: Toxicity in ICR mouse assessed as twitch at > 500 mg/kg, ip after 7 days; type: organism-based; set-up: dose 500 mg/kg, route intraperitoneal; details: in vivo, 168 h; summary of the method: as §2
[7] = test system: Mus musculus; test: Toxicity in ICR mouse assessed as liver necropsy at > 500 mg/kg, ip after 7 days; type: organism-based; set-up: dose 500 mg/kg, route intraperitoneal; details: in vivo, 168 h; summary of the method: as §2
[8] = test system: Mus musculus; test: Toxicity in ICR mouse assessed as kidneys necropsy at > 500 mg/kg, ip after 7 days; type: organism-based, Kidney; set-up: dose 500 mg/kg, route intraperitoneal; details: in vivo, 168 h; summary of the method: as §2
[9] = test system: Mus musculus; test: Toxicity in ICR mouse assessed as death at > 500 mg/kg, ip after 7 days; type: organism-based; set-up: dose 500 mg/kg, route intraperitoneal; details: in vivo, 168 h; summary of the method: as §2
[10] = test system: Mus musculus; test: Toxicity in ICR mouse assessed as heart necropsy at > 500 mg/kg, ip after 7 days; type: organism-based; set-up: dose 500 mg/kg, route intraperitoneal; details: in vivo, 168 h; summary of the method: as §2
[11] = test system: CCRF S-180; test: Antitumor activity against mouse S180 cells xenografted in ICR mouse assessed as decrease in tumor weight at 89 umol/kg, ip administered 24 hrs after tumor implantation once daily for 7 consecutive days measured after 24 hrs last post dose; type: functional
Summary of the method: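 Male ICR mice, 10–12 weeks old. Solid tumors from 1 × 10^7 viable S180 ascites cells in 0.2 ml 0.9% saline, injected s.c. at the right armpit. Random allocation at 24 h, 12 per group. Dosed i.p. daily in 0.2 ml 0.9% saline for 7 days. Saline-only negative control; cytarabine 89 µmol/kg positive control. Tumors excised and weighed 24 h after the last dose. ANOVA used for statistics.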

[12] = test system: Mus musculus; test: Toxicity in mouse S180 cells xenografted in ICR mouse assessed as increase in body weight at 89 umol/kg, ip administered 24 hrs after tumor implantation once daily for 7 consecutive days measured after 24 hrs last post dose; type: organism-based, CCRF S-180; details: in vivo
Summary of the method: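 S180-bearing male ICR mice, n = 12 per group, given 89 µmol/kg i.p. daily in 0.2 ml 0.9% saline for 7 days, starting 24 h after s.c. implantation. Animals weighed daily. Result expressed as body-weight increase from the start of treatment, in g, mean ± SD.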

[13] = test system: HeLa; test: Cytotoxicity against human HeLa cells after 48 hrs by MTT assay; type: functional, cell-based; summary of the method: as §1
[14] = test system: Mus musculus; test: Toxicity in mouse S180 cells xenografted in ICR mouse assessed as spleen index at 89 umol/kg, ip administered 24 hrs after tumor implantation once daily for 7 consecutive days measured after 24 hrs last post dose; type: organism-based, CCRF S-180; details: in vivo
Summary of the method: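 S180-bearing male ICR mice (n = 12) received 89 µmol/kg i.p. daily in 0.2 ml saline for 7 days. Killed under ether 24 h after the last dose; spleens excised and weighed. Spleen index given as mean ± SD, […] body weight.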

[15] = test system: CCRF S-180; test: Antitumor activity against mouse S180 cells xenografted in ICR mouse assessed as inhibition of tumor growth at 89 umol/kg, ip administered 24 hrs after tumor implantation once daily for 7 consecutive days measured after 24 hrs last post dose; type: functional; details: CCRF S-180, ip
Summary of the method: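 S180 solid tumors in male ICR mice (10–12 weeks), 1 × 10^7 cells s.c. at the right armpit. Mice randomized at 24 h, n = 12 per group, and dosed i.p. daily in 0.2 ml 0.9% saline for 7 days. Tumors weighed 24 h after the final dose. Inhibition (%) = [(A − B)/A] × 100, where A is the mean tumor weight of saline controls and B is the mean of the treated group.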

[16] = Cytotoxicity against human MES-SA cells after 48 hrs by MTT assay; type: functional, cell-based; summary of the method: as §1
[17] = test system: Mus musculus; test: Toxicity in ICR mouse assessed as supination at > 500 mg/kg, ip after 7 days; type: organism-based; set-up: dose 500 mg/kg, route intraperitoneal; details: in vivo, 168 h; summary of the method: as §2
[18] = test system: Mus musculus; test: Toxicity in ICR mouse assessed as tetanus at > 500 mg/kg, ip after 7 days; type: organism-based; set-up: dose 500 mg/kg, route intraperitoneal; details: in vivo, 168 h; summary of the method: as §2

O=C(O)C[C@H](NCCc1nc(C(=O)O)cc2c3ccccc3n(Cc3ccccc3)c12)C(=O)O
IC50 [1]: 114 µM | IC50 [2]: 43.2 µM | IC50 [3]: 69 µM | Activity [4]: Non-toxic | Activity [5]: Non-toxic | Activity [6]: Non-toxic | Activity [7]: Non-toxic | Activity [8]: Non-toxic | Activity [9]: Non-toxic | Activity [10]: Non-toxic | Activity [11]: 1.08 g | Activity [12]: 10.11 g | IC50 [13]: 99.3 µM | Activity [14]: 13 mg/g | inhibition in vivo at 89 µmol/kg [15]: 34.7% | IC50 [16]: 13 µM | Activity [17]: Non-toxic | Activity [18]: Non-toxic

N=C(N)NCCC[C@H](NCCc1nc(C(=O)O)cc2c3ccccc3n(Cc3ccccc3)c12)C(=O)O
IC50 [1]: 161 µM | IC50 [2]: 40.9 µM | IC50 [3]: 86.4 µM | Activity [4]: Non-toxic | Activity [5]: Non-toxic | Activity [6]: Non-toxic | Activity [7]: Non-toxic | Activity [8]: Non-toxic | Activity [9]: Non-toxic | Activity [10]: Non-toxic | Activity [11]: 1.03 g | Activity [12]: 11.19 g | IC50 [13]: 259 µM | Activity [14]: 12.7 mg/g | inhibition in vivo at 89 µmol/kg [15]: 37.7% | IC50 [16]: 68.2 µM | Activity [17]: Non-toxic | Activity [18]: Non-toxic

O=C(O)c1cc2c3ccccc3n(Cc3ccccc3)c2c(CCN[C@@H](Cc2c[nH]c3ccccc23)C(=O)O)n1
IC50 [1]: 107 µM | IC50 [2]: 102 µM | IC50 [3]: 57.3 µM | Activity [11]: 0.85 g | Activity [12]: 11.67 g | IC50 [13]: 393 µM | Activity [14]: 11.7 mg/g | inhibition in vivo at 89 µmol/kg [15]: 47.2% | IC50 [16]: 11.7 µM

CC[C@H](C)[C@H](NCCc1nc(C(=O)O)cc2c3ccccc3n(Cc3ccccc3)c12)C(=O)O
IC50 [1]: 254 µM | IC50 [2]: 33.2 µM | IC50 [3]: 69 µM | Activity [4]: Non-toxic | Activity [5]: Non-toxic | Activity [6]: Non-toxic | Activity [7]: Non-toxic | Activity [8]: Non-toxic | Activity [9]: Non-toxic | Activity [10]: Non-toxic | Activity [11]: 1.62 g | Activity [12]: 13.56 g | IC50 [13]: 200 µM | Activity [14]: 13.6 mg/g | inhibition in vivo at 89 µmol/kg [15]: 1.6% | IC50 [16]: 181 µM | Activity [17]: Non-toxic | Activity [18]: Non-toxic

C[C@@H](O)[C@H](NCCc1nc(C(=O)O)cc2c3ccccc3n(Cc3ccccc3)c12)C(=O)O
IC50 [1]: > 400 µM | IC50 [2]: 50.4 µM | IC50 [3]: 86.4 µM | Activity [4]: Non-toxic | Activity [5]: Non-toxic | Activity [6]: Non-toxic | Activity [7]: Non-toxic | Activity [8]: Non-toxic | Activity [9]: Non-toxic | Activity [10]: Non-toxic | Activity [11]: 2.12 g | Activity [12]: 11.37 g | IC50 [13]: 221 µM | Activity [14]: 11.4 mg/g | inhibition in vivo at 89 µmol/kg [15]: -29.1% | IC50 [16]: 218 µM | Activity [17]: Non-toxic | Activity [18]: Non-toxic

CC(C)[C@@H](NCCc1nc(C(=O)O)cc2c3ccccc3n(Cc3ccccc3)c12)C(=O)O
IC50 [1]: > 400 µM | IC50 [2]: > 400 µM | IC50 [3]: 199 µM | Activity [11]: 0.76 g | Activity [12]: 10.23 g | IC50 [13]: 290 µM | Activity [14]: 10.2 mg/g | inhibition in vivo at 89 µmol/kg [15]: 53.8% | IC50 [16]: 175 µM

Nc1ccn([C@@H]2O[C@H](CO)[C@@H](O)[C@@H]2O)c(=O)n1 [CYTARABINE]
Activity [11]: 0.74 g | inhibition in vivo at 89 µmol/kg [15]: 54.8%

O=C(O)c1cc2c3ccccc3n(Cc3ccccc3)c2c(CCN[C@@H](Cc2c[nH]cn2)C(=O)O)n1
IC50 [1]: 70.7 µM | IC50 [2]: 160 µM | IC50 [3]: 20 µM | Activity [11]: 1.49 g | Activity [12]: 11.87 g | IC50 [13]: 136 µM | Activity [14]: 11.9 mg/g | inhibition in vivo at 89 µmol/kg [15]: 9.7% | IC50 [16]: 14.5 µM

CSCC[C@H](NCCc1nc(C(=O)O)cc2c3ccccc3n(Cc3ccccc3)c12)C(=O)O
IC50 [1]: 108 µM | IC50 [2]: 182 µM | IC50 [3]: 100 µM | Activity [11]: 1.63 g | Activity [12]: 9.12 g | IC50 [13]: 26.5 µM | Activity [14]: 11.8 mg/g | inhibition in vivo at 89 µmol/kg [15]: 1.5% | IC50 [16]: 86.4 µM

CC(C)C[C@H](NCCc1nc(C(=O)O)cc2c3ccccc3n(Cc3ccccc3)c12)C(=O)O
IC50 [1]: 176 µM | IC50 [2]: 45.2 µM | IC50 [3]: 69.9 µM | Activity [11]: 1.51 g | Activity [12]: 9.04 g | IC50 [13]: 189 µM | Activity [14]: 10.9 mg/g | inhibition in vivo at 89 µmol/kg [15]: 8.7% | IC50 [16]: 71.2 µM

O=C(O)c1cc2c3ccccc3n(Cc3ccccc3)c2c(CCN2C(=O)CCC2C(=O)O)n1 (stereo unspecified)
IC50 [1]: > 400 µM | IC50 [2]: 112 µM | IC50 [3]: 97.6 µM | Activity [11]: 0.94 g | Activity [12]: 12.24 g | IC50 [13]: > 400 µM | Activity [14]: 12.2 mg/g | inhibition in vivo at 89 µmol/kg [15]: 43% | IC50 [16]: 45.9 µM

O=C(O)c1cc2c3ccccc3n(Cc3ccccc3)c2c(CCN2CCC[C@H]2C(=O)O)n1
IC50 [1]: 107 µM | IC50 [2]: 28.4 µM | IC50 [3]: 75.5 µM | Activity [11]: 1.53 g | Activity [12]: 12.07 g | IC50 [13]: 161 µM | Activity [14]: 12.1 mg/g | inhibition in vivo at 89 µmol/kg [15]: 7.2% | IC50 [16]: 55.2 µM

O=C(O)c1cc2c3ccccc3n(Cc3ccccc3)c2c(CCN[C@@H](CO)C(=O)O)n1
IC50 [1]: 174 µM | IC50 [2]: 23.5 µM | IC50 [3]: 83.8 µM | Activity [11]: 1.07 g | Activity [12]: 11.46 g | IC50 [13]: 210 µM | Activity [14]: 10.5 mg/g | inhibition in vivo at 89 µmol/kg [15]: 35.3% | IC50 [16]: 136 µM
